Laboratory results: ChEMBL document CHEMBL1155942, “Synthesis and evaluation in vitro and in vivo of a 11C-labeled cyclooxygenase-2 (COX-2) inhibitor” (Bioorg Med Chem, 2008)

Key:
Blood [1] = experiment: Biodistribution in Wistar rat blood at ~20 MBq, iv after 5 mins; assay type: ADME, organism-based; conditions: in vivo
Summary of the method: (§1)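 Male Wistar rats, housed under standard conditions. Each received about 20 MBq of radiotracer iv in 0.5 mL saline with 10% ethanol. Animals were killed at 5 or 60 min post injection, and organs were excised and weighed. Activity was gamma-counted, decay-corrected and calibrated against injected-tracer aliquots, then expressed as %ID/g. Mean ± SD, four animals per time point.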

[2] = Metabolic stability in Wistar rat plasma at 30 MBq, iv after 30 mins; assay type: ADME, organism-based; conditions: read-out: Stability
Summary of the method: (§2)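 After iv radiotracer, arterial blood was drawn through a femoral artery catheter. Plasma was separated by centrifugation (3 min, 11,000g). Proteins were precipitated with ice-cold methanol (1.5 parts per part plasma) and centrifuged again. Supernatants were analysed by HPLC for the fraction of intact radiotracer over time.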

[3] = Metabolic stability in Wistar rat plasma at 30 MBq, iv after 60 mins; assay type: ADME, organism-based; conditions: read-out: Stability; summary of the method: as §2
Harderian gland [4] = experiment: Biodistribution in Wistar rat harderian gland at ~20 MBq, iv after 5 mins; assay type: ADME, organism-based; conditions: in vivo; summary of the method: as §1
Thymus [5] = experiment: Biodistribution in Wistar rat thymus at ~20 MBq, iv after 60 mins; assay type: ADME, organism-based; conditions: in vivo, 1 h; summary of the method: as §1
[6] = Metabolic stability in human HT29 cells bearing mouse plasma at 20 MBq, iv after 20 mins; assay type: ADME, organism-based, HT-29; conditions: read-out: Stability; summary of the method: as §2
Heart [7] = experiment: Biodistribution in Wistar rat heart at ~20 MBq, iv after 5 mins; assay type: ADME, organism-based; conditions: in vivo; summary of the method: as §1
Harderian gland [8] = experiment: Biodistribution in Wistar rat harderian gland at ~20 MBq, iv after 60 mins; assay type: ADME, organism-based; conditions: in vivo, 1 h; summary of the method: as §1
[9] = Metabolic stability in human HT29 cells bearing mouse plasma at 20 MBq, iv after 60 mins; assay type: ADME, organism-based, HT-29; conditions: read-out: Stability; summary of the method: as §2
Lung [10] = experiment: Biodistribution in Wistar rat lung at ~20 MBq, iv after 5 mins; assay type: ADME, organism-based; conditions: in vivo; summary of the method: as §1
Pancreas [11] = experiment: Biodistribution in Wistar rat pancreas at ~20 MBq, iv after 5 mins; assay type: ADME, organism-based; conditions: in vivo; summary of the method: as §1
[12] = Metabolic stability in Wistar rat plasma at 30 MBq, iv after 1 min; assay type: ADME, organism-based; conditions: read-out: Stability; summary of the method: as §2
Adrenal [13] = experiment: Biodistribution in Wistar rat adrenal at ~20 MBq, iv after 60 mins; assay type: ADME, organism-based, Adrenal tissue; conditions: in vivo, 1 h; summary of the method: as §1
[14] = Biodistribution in Wistar rat white adipose tissue at ~20 MBq, iv after 5 mins; assay type: ADME, organism-based; conditions: in vivo; summary of the method: as §1
[15] = Biodistribution in Wistar rat brown adipose tissue at ~20 MBq, iv after 60 mins; assay type: ADME, organism-based; conditions: in vivo, 1 h; summary of the method: as §1
[16] = Metabolic stability in human HT29 cells bearing mouse plasma at 20 MBq, iv after 5 mins; assay type: ADME, organism-based, HT-29; conditions: read-out: Stability; summary of the method: as §2
Liver [17] = experiment: Biodistribution in Wistar rat liver at ~20 MBq, iv after 5 mins; assay type: ADME, organism-based; conditions: in vivo; summary of the method: as §1
Brain [18] = experiment: Biodistribution in Wistar rat brain at ~20 MBq, iv after 60 mins; assay type: ADME, organism-based; conditions: in vivo, 1 h; summary of the method: as §1
Lung [19] = experiment: Biodistribution in Wistar rat lung at ~20 MBq, iv after 60 mins; assay type: ADME, organism-based; conditions: in vivo, 1 h; summary of the method: as §1
Adrenal [20] = experiment: Biodistribution in Wistar rat adrenal at ~20 MBq, iv after 5 mins; assay type: ADME, organism-based, Adrenal tissue; conditions: in vivo; summary of the method: as §1
[21] = Metabolic stability in human HT29 cells bearing mouse plasma at 20 MBq, iv after 30 mins; assay type: ADME, organism-based, HT-29; conditions: read-out: Stability; summary of the method: as §2
Kidney [22] = experiment: Biodistribution in Wistar rat kidney at ~20 MBq, iv after 60 mins; assay type: ADME, organism-based; conditions: in vivo, 1 h; summary of the method: as §1
Femur [23] = experiment: Biodistribution in Wistar rat femur at ~20 MBq, iv after 5 mins; assay type: ADME, organism-based; conditions: in vivo; summary of the method: as §1
Kidney [24] = experiment: Biodistribution in Wistar rat kidney at ~20 MBq, iv after 5 mins; assay type: ADME, organism-based; conditions: in vivo; summary of the method: as §1
Blood [25] = experiment: Biodistribution in Wistar rat blood at ~20 MBq, iv after 60 mins; assay type: ADME, organism-based; conditions: in vivo, 1 h; summary of the method: as §1
Spleen [26] = experiment: Biodistribution in Wistar rat spleen at ~20 MBq, iv after 5 mins; assay type: ADME, organism-based; conditions: in vivo; summary of the method: as §1
Muscle tissue [27] = experiment: Biodistribution in Wistar rat muscle at ~20 MBq, iv after 60 mins; assay type: ADME, organism-based; conditions: in vivo, 1 h; summary of the method: as §1
Testes [28] = experiment: Biodistribution in Wistar rat testes at ~20 MBq, iv after 5 mins; assay type: ADME, organism-based, Testis; conditions: in vivo; summary of the method: as §1
Muscle tissue [29] = experiment: Biodistribution in Wistar rat muscle at ~20 MBq, iv after 5 mins; assay type: ADME, organism-based; conditions: in vivo; summary of the method: as §1
[30] = Biodistribution in Wistar rat brown adipose tissue at ~20 MBq, iv after 5 mins; assay type: ADME, organism-based; conditions: in vivo; summary of the method: as §1
Brain [31] = experiment: Biodistribution in Wistar rat brain at ~20 MBq, iv after 5 mins; assay type: ADME, organism-based; conditions: in vivo; summary of the method: as §1
[32] = Biodistribution in Wistar rat white adipose tissue at ~20 MBq, iv after 60 mins; assay type: ADME, organism-based; conditions: in vivo, 1 h; summary of the method: as §1
Spleen [33] = experiment: Biodistribution in Wistar rat spleen at ~20 MBq, iv after 60 mins; assay type: ADME, organism-based; conditions: in vivo, 1 h; summary of the method: as §1
[34] = Metabolic stability in human HT29 cells bearing mouse plasma at 20 MBq, iv after 10 mins; assay type: ADME, organism-based, HT-29; conditions: read-out: Stability; summary of the method: as §2
Heart [35] = experiment: Biodistribution in Wistar rat heart at ~20 MBq, iv after 60 mins; assay type: ADME, organism-based; conditions: in vivo, 1 h; summary of the method: as §1
Liver [36] = experiment: Biodistribution in Wistar rat liver at ~20 MBq, iv after 60 mins; assay type: ADME, organism-based; conditions: in vivo, 1 h; summary of the method: as §1
Thymus [37] = experiment: Biodistribution in Wistar rat thymus at ~20 MBq, iv after 5 mins; assay type: ADME, organism-based; conditions: in vivo; summary of the method: as §1
[38] = Metabolic stability in Wistar rat plasma at 30 MBq, iv after 20 mins; assay type: ADME, organism-based; conditions: read-out: Stability; summary of the method: as §2
Pancreas [39] = experiment: Biodistribution in Wistar rat pancreas at ~20 MBq, iv after 60 mins; assay type: ADME, organism-based; conditions: in vivo, 1 h; summary of the method: as §1
Femur [40] = experiment: Biodistribution in Wistar rat femur at ~20 MBq, iv after 60 mins; assay type: ADME, organism-based; conditions: in vivo, 1 h; summary of the method: as §1
Testes [41] = experiment: Biodistribution in Wistar rat testes at ~20 MBq, iv after 60 mins; assay type: ADME, organism-based, Testis; conditions: in vivo, 1 h; summary of the method: as §1
[42] = Metabolic stability in Wistar rat plasma at 30 MBq, iv after 10 mins; assay type: ADME, organism-based; conditions: read-out: Stability; summary of the method: as §2
[43] = Metabolic stability in human HT29 cells bearing mouse plasma at 20 MBq, iv after 1 min; assay type: ADME, organism-based, HT-29; conditions: read-out: Stability; summary of the method: as §2
[44] = Metabolic stability in Wistar rat plasma at 30 MBq, iv after 5 mins; assay type: ADME, organism-based; conditions: read-out: Stability; summary of the method: as §2

A Drug uptake (Blood [1]) of 0.23 % ID/g, a remaining at 0.5 h [2] of 22% and a remaining at 1 h [3] of 18% were found for `CS(=O)(=O)c1ccc(C2=C(c3ccc(O[11CH3])cc3)CCC2)cc1` in this work. For the same compound, the Drug uptake (Harderian gland [4]) was 1.06 % ID/g, the Drug uptake (Thymus [5]) was 0.2 % ID/g and the remaining at 20 min [6] was 8%. The Drug uptake (Heart [7]) was 0.5 % ID/g, the Drug uptake (Harderian gland [8]) was 0.42 % ID/g and the remaining at 1 h [9] was 2%. It also gave a Drug uptake (Lung [10]) of 0.59 % ID/g, a Drug uptake (Pancreas [11]) of 0.78 % ID/g and a remaining at 1 min [12] of 97%. For the same compound, the Drug uptake (Adrenal [13]) was 0.57 % ID/g, the Drug uptake [14] was 0.53 % ID/g and the Drug uptake [15] was 0.67 % ID/g. It also gave a remaining at 5 min [16] of 40%, a Drug uptake (Liver [17]) of 1.35 % ID/g and a Drug uptake (Brain [18]) of 0.11 % ID/g. It also gave a Drug uptake (Lung [19]) of 0.19 % ID/g, a Drug uptake (Adrenal [20]) of 1.33 % ID/g and a remaining at 0.5 h [21] of 5%. It also gave a Drug uptake (Kidney [22]) of 0.26 % ID/g, a Drug uptake (Femur [23]) of 0.34 % ID/g and a Drug uptake (Kidney [24]) of 0.62 % ID/g. The Drug uptake (Blood [25]) was 0.18 % ID/g, the Drug uptake (Spleen [26]) was 0.32 % ID/g and the Drug uptake (Muscle tissue [27]) was 0.11 % ID/g. It also gave a Drug uptake (Testes [28]) of 0.2 % ID/g, a Drug uptake (Muscle tissue [29]) of 0.32 % ID/g and a Drug uptake [30] of 1.89 % ID/g. The Drug uptake (Brain [31]) was 0.59 % ID/g, the Drug uptake [32] was 0.52 % ID/g and the Drug uptake (Spleen [33]) was 0.21 % ID/g. For the same compound, the remaining at 10 min [34] was 17%, the Drug uptake (Heart [35]) was 0.16 % ID/g and the Drug uptake (Liver [36]) was 0.76 % ID/g. The Drug uptake (Thymus [37]) was 0.64 % ID/g, the remaining at 20 min [38] was 26% and the Drug uptake (Pancreas [39]) was 0.52 % ID/g. For the same compound, the Drug uptake (Femur [40]) was 0.19 % ID/g, the Drug uptake (Testes [41]) was 0.09 % ID/g and the remaining at 10 min [42] was 35%. The remaining at 1 min [43] was 95% and the remaining at 5 min [44] was 57%.
